Laboratory results: ChEMBL document CHEMBL1150371, “Design and synthesis of benzenesulfonanilides active against methicillin-resistant Staphylococcus aureus and vancomycin-resistant Enterococcus” (Bioorg Med Chem, 2008)
In brackets after ≈: the same amount, converted by molar mass. Activity calls are given as the source filed them. The calls are words filed in the database; no cut-off is given here.

Experiments:
[1] = test system: Staphylococcus aureus; assay: Antimicrobial activity against methicillin-resistant Staphylococcus aureus at […] by disk diffusion method; assay type: functional
Summary of the method: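 Overnight nutrient-broth culture (35 °C, 12–18 h) of MRSA OM584 spread on Mueller-Hinton agar; 8-mm paper discs given 10 µL of 20 mM compound in DMSO; plates incubated at 37 °C about 20 h; inhibition zones measured and scored: −, ± (0–1 mm), +1 (1–15 mm), +2 (15–20 mm), +3 (>20 mm).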

[2] = test system: Staphylococcus aureus; assay: Antimicrobial activity against methicillin-resistant Staphylococcus aureus OM584 by microdilution method; assay type: functional
Summary of the method: (§1)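 Broth microdilution MIC per Japan Society of Chemotherapy standard method. Cultures grown in sensitivity test broth at 37 °C to OD620 0.1, inoculum ≈10^5 CFU/mL. Twofold dilutions from DMSO stock, 500 to 0.2 µg/mL; 20 h, 37 °C, humid. MIC = lowest concentration clearly inhibiting growth by visual inspection; vancomycin standard; media, DMSO and water controls; at least duplicate.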

[3] = test system: Enterococcus faecium; assay: Antimicrobial activity against vancomycin-resistant Enterococcus faecium FN-1 by microdilution susceptibility test; assay type: functional; summary of the method: as §1
[4] = test system: Mus musculus; assay: Acute toxicity in mouse at 100 mg/kg, ip upto 14 days; assay type: organism-based; set-up: dose 100 mg/kg, route intraperitoneal; conditions: in vivo, 336 h
Summary of the method: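 Male mice (15–30 g), water only for 12 h beforehand; compound in 0.5% CMC given ip at doses up to 100 mg kg-1, n = 5/group; toxic symptoms observed up to 14 days.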

Structure (SMILES)	Activity [1]	MIC [2] [µg/mL]	MIC [3] [µg/mL]	also measured
Cc1ccc(NS(=O)(=O)c2ccc(NS(C)(=O)=O)cc2)cc1	inactive	–	–	–
CS(=O)(=O)Nc1ccc(S(=O)(=O)Nc2ccc(Cl)cc2)cc1	–	–	–	inhibition zone (IZ) [1]: 0 mm
Cc1ccc(NS(=O)(=O)c2cc(C(F)(F)F)cc(C(F)(F)F)c2)cc1	–	> 250	> 250	–
O=S(=O)(Nc1cc(F)ccc1F)c1cc(C(F)(F)F)cc(C(F)(F)F)c1	–	15.6 (≈ 38.5 µM)	62.5 (≈ 154 µM)	–
CN(c1cc(Cl)cc(Cl)c1)S(=O)(=O)c1cc(C(F)(F)F)cc(C(F)(F)F)c1	–	> 250	> 250	–
O=S(=O)(Nc1cc(Cl)c(O)c(Cl)c1)c1cc(C(F)(F)F)cc(C(F)(F)F)c1	–	125 (≈ 275 µM)	62.5 (≈ 138 µM)	–
O=S(=O)(Nc1ccc(F)c(F)c1)c1cc(C(F)(F)F)cc(C(F)(F)F)c1	–	3.9 (≈ 9.62 µM)	7.8 (≈ 19.2 µM)	–
CN[C@H](CC(C)C)C(=O)N[C@H]1C(=O)N[C@@H](CC(N)=O)C(=O)N[C@H]2C(=O)N[C@H]3C(=O)N[C@H](C(=O)N[C@H](C(=O)O)c4cc(O)cc(O)c4-c4cc3ccc4O)[C@H](O)c3ccc(c(Cl)c3)Oc3cc2cc(c3O[C@@H]2O[C@H](CO)[C@@H](O)[C@H](O)[C@H]2O[C@H]2C[C@](C)(N)[C@H](O)[C@H](C)O2)Oc2ccc(cc2Cl)[C@H]1O [VANCOMYCIN]	–	–	125 (≈ 86.3 µM)	–
O=S(=O)(Nc1cccc(C(F)(F)F)c1)c1cc(Cl)cc(Cl)c1	–	125 (≈ 338 µM)	62.5 (≈ 169 µM)	–
Cc1ccc(NS(=O)(=O)c2ccc(N)cc2)cc1	inactive	–	–	–
O=S(=O)(Nc1ccc(Cl)cc1)c1cc(C(F)(F)F)cc(C(F)(F)F)c1	–	31.3 (≈ 77.5 µM)	62.5 (≈ 155 µM)	–
CS(=O)(=O)Nc1ccc(S(=O)(=O)Nc2ccccc2)cc1	inactive	–	–	–
Cc1ccc(NS(=O)(=O)c2cc(Cl)cc(Cl)c2)cc1	–	> 250	62.5 (≈ 198 µM)	–
O=S(=O)(Nc1ccc(Cl)cc1)c1cc(Cl)cc(Cl)c1	–	> 250	125 (≈ 371 µM)	–
Nc1ccc(S(=O)(=O)Nc2ccc(I)cc2)cc1	inactive	–	–	–
O=[N+]([O-])c1ccc(S(=O)(=O)Nc2ccc(C(F)(F)F)cc2)cc1	inactive	–	–	–
Cc1ccc(NS(=O)(=O)c2ccc(C(=O)O)cc2)cc1	inactive	–	–	–
O=S(=O)(Nc1ccc(C(F)(F)F)cc1)c1cc(Cl)cc(Cl)c1	–	31.3 (≈ 84.6 µM)	31.3 (≈ 84.6 µM)	–
COc1ccc(NS(=O)(=O)c2ccc(C(=O)O)cc2)cc1	inactive	–	–	–
O=S(=O)(Nc1cc(Cl)cc(Cl)c1)c1ccc(C(F)(F)F)cc1	–	15.6 (≈ 42.1 µM)	7.8 (≈ 21.1 µM)	–
O=S(=O)(Nc1cc(Cl)cc(Cl)c1)c1ccc(Cl)cc1	–	31.3 (≈ 93 µM)	62.5 (≈ 186 µM)	–
COc1ccc(NS(=O)(=O)c2ccc(N)cc2)cc1	inactive	–	–	–
COc1ccc(NS(=O)(=O)c2cc(C(F)(F)F)cc(C(F)(F)F)c2)cc1	–	> 250	125 (≈ 313 µM)	–
O=S(=O)(Nc1cc(Cl)cc(Cl)c1)c1cc(C(F)(F)F)cc(C(F)(F)F)c1	–	0.5 (≈ 1.14 µM)	1 (≈ 2.28 µM)	Activity [4]: Non-toxic
Nc1ccc(S(=O)(=O)Nc2cc(C(F)(F)F)cc(C(F)(F)F)c2)cc1	–	125 (≈ 325 µM)	62.5 (≈ 163 µM)	inhibition zone (IZ) [1]: 1 mm
O=S(=O)(Nc1cc(C(F)(F)F)cc(C(F)(F)F)c1)c1cc(Cl)cc(Cl)c1	–	0.5 (≈ 1.14 µM)	1 (≈ 2.28 µM)	–

Structure (SMILES)	Activity [1]	MIC [2] [µg/mL]	MIC [3] [µg/mL]	also measured
O=S(=O)(Nc1ccc(C(F)(F)F)cn1)c1cc(Cl)cc(Cl)c1	–	> 250	> 250	–
O=S(=O)(Nc1cc(C(F)(F)F)cc(C(F)(F)F)c1)c1ccc(F)cc1	–	15.6 (≈ 40.3 µM)	62.5 (≈ 161 µM)	–
Nc1ccc(S(=O)(=O)Nc2ccc(C(F)(F)F)cc2)cc1	inactive	–	–	–
O=[N+]([O-])c1ccc(S(=O)(=O)Nc2cc(C(F)(F)F)cc(C(F)(F)F)c2)cc1	–	31.3 (≈ 75.6 µM)	3.9 (≈ 9.41 µM)	inhibition zone (IZ) [1]: >20 mm
O=S(=O)(Nc1ccc(F)cc1F)c1cc(C(F)(F)F)cc(C(F)(F)F)c1	–	> 250	> 250	–
O=[N+]([O-])c1ccc(NS(=O)(=O)c2cc(Cl)cc(Cl)c2)cc1	–	7.8 (≈ 22.5 µM)	15.6 (≈ 44.9 µM)	–
Cc1ccccc1NS(=O)(=O)c1ccc(N)cc1	inactive	–	–	–
COc1ccc(S(=O)(=O)Nc2cc(C(F)(F)F)cc(C(F)(F)F)c2)cc1	–	62.5 (≈ 157 µM)	62.5 (≈ 157 µM)	inhibition zone (IZ) [1]: 1 mm
Cc1cccc(NS(=O)(=O)c2ccc(N)cc2)c1	inactive	–	–	–
Cc1ccc(NS(=O)(=O)c2ccc([N+](=O)[O-])cc2)cc1	inactive	–	–	–
Nc1ccc(S(=O)(=O)Nc2ccccc2)cc1	inactive	–	–	–
Cc1cccc(NS(=O)(=O)c2ccc(NS(C)(=O)=O)cc2)c1	inactive	–	–	–
Cl.O=[N+]([O-])c1ccc(S(=O)(=O)Nc2cc(C(F)(F)F)cc(C(F)(F)F)c2)cc1	–	–	–	inhibition zone (IZ) [1]: >20 mm
Nc1ccc(S(=O)(=O)Nc2cc(Cl)cc(Cl)c2)cc1	–	250 (≈ 788 µM)	31.3 (≈ 98.7 µM)	–
O=S(=O)(Nc1ccc(Cl)cc1Cl)c1cc(C(F)(F)F)cc(C(F)(F)F)c1	–	> 250	> 250	–
O=[N+]([O-])c1ccc(S(=O)(=O)Nc2cc(Cl)cc(Cl)c2)cc1	–	> 250	62.5 (≈ 180 µM)	–
Cc1cccc(NS(=O)(=O)c2ccc([N+](=O)[O-])cc2)c1	–	–	–	inhibition zone (IZ) [1]: 1 mm
Cc1cc(C)cc(NS(=O)(=O)c2ccc(N)cc2)c1	inactive	–	–	–
O=S(=O)(Nc1cc(Cl)nc(Cl)c1)c1cc(Cl)cc(Cl)c1	–	15.6 (≈ 41.9 µM)	7.8 (≈ 21 µM)	–
COc1ccc(NS(=O)(=O)c2cc(Cl)cc(Cl)c2)cc1	–	125 (≈ 376 µM)	125 (≈ 376 µM)	–
Nc1ccc(NS(=O)(=O)c2cc(C(F)(F)F)cc(C(F)(F)F)c2)cc1	–	> 250	> 250	–
Cl.Nc1ccc(S(=O)(=O)Nc2cc(C(F)(F)F)cc(C(F)(F)F)c2)cc1	–	–	–	inhibition zone (IZ) [1]: 1 mm
Cc1cc(C)cc(NS(=O)(=O)c2ccc(C(=O)O)cc2)c1	inactive	–	–	–
Nc1ccc(S(=O)(=O)Nc2ccc(Cl)cc2)cc1	inactive	–	–	–
COc1ccc(S(=O)(=O)Nc2cc(Cl)cc(Cl)c2)cc1	–	250 (≈ 753 µM)	125 (≈ 376 µM)	–
O=S(=O)(Nc1cccc(F)c1F)c1cc(C(F)(F)F)cc(C(F)(F)F)c1	–	15.6 (≈ 38.5 µM)	62.5 (≈ 154 µM)	–

Structure (SMILES)	Activity [1]	MIC [2] [µg/mL]	MIC [3] [µg/mL]	also measured
O=S(=O)(Nc1cc(C(F)(F)F)cc(C(F)(F)F)c1)c1cccc(Cl)c1	–	31.3 (≈ 77.5 µM)	15.6 (≈ 38.6 µM)	–
O=S(=O)(Nc1cc(Cl)nc(Cl)c1)c1cc(C(F)(F)F)cc(C(F)(F)F)c1	–	15.6 (≈ 35.5 µM)	7.8 (≈ 17.8 µM)	–
O=C(O)c1ccc(S(=O)(=O)Nc2ccc(I)cc2)cc1	inactive	–	–	–
Cc1ccc(S(=O)(=O)Nc2cc(Cl)cc(Cl)c2)cc1	–	125 (≈ 395 µM)	62.5 (≈ 198 µM)	–
Cc1cc(C)cc(NS(=O)(=O)c2ccc([N+](=O)[O-])cc2)c1	inactive	–	–	–
O=S(=O)(Nc1cc(C(F)(F)F)cc(C(F)(F)F)c1)c1ccc(C(F)(F)F)cc1	–	15.6 (≈ 35.7 µM)	7.8 (≈ 17.8 µM)	inhibition zone (IZ) [1]: >20 mm
O=S(=O)(Nc1cc(F)cc(F)c1)c1cc(Cl)cc(Cl)c1	–	31.3 (≈ 92.6 µM)	7.8 (≈ 23.1 µM)	–
O=S(=O)(Nc1c(F)cccc1F)c1cc(C(F)(F)F)cc(C(F)(F)F)c1	–	> 250	> 250	–
Cc1ccc(S(=O)(=O)Nc2cc(C(F)(F)F)cc(C(F)(F)F)c2)cc1	inactive	62.5 (≈ 163 µM)	62.5 (≈ 163 µM)	–
CS(=O)(=O)Nc1ccc(S(=O)(=O)Nc2ccc(C(F)(F)F)cc2)cc1	inactive	–	–	–
COc1ccc(NS(=O)(=O)c2ccc(NS(C)(=O)=O)cc2)cc1	inactive	–	–	–
O=S(=O)(Nc1c(Cl)cccc1Cl)c1cc(C(F)(F)F)cc(C(F)(F)F)c1	–	> 250	> 250	–
CN(c1cc(C(F)(F)F)cc(C(F)(F)F)c1)S(=O)(=O)c1cc(Cl)cc(Cl)c1	–	> 250	> 250	–
Cc1cc(C)cc(NS(=O)(=O)c2ccc(NS(C)(=O)=O)cc2)c1	inactive	–	–	–
O=[N+]([O-])c1ccc(NS(=O)(=O)c2cc(C(F)(F)F)cc(C(F)(F)F)c2)cc1	–	7.8 (≈ 18.8 µM)	7.8 (≈ 18.8 µM)	–
Cc1ccccc1NS(=O)(=O)c1ccc(NS(C)(=O)=O)cc1	inactive	–	–	–
O=[N+]([O-])c1ccc(S(=O)(=O)Nc2ccccc2)cc1	inactive	–	–	–
CS(=O)(=O)Nc1ccc(S(=O)(=O)Nc2cc(C(F)(F)F)cc(C(F)(F)F)c2)cc1	–	–	–	inhibition zone (IZ) [1]: 0 mm
Nc1ccc(NS(=O)(=O)c2cc(Cl)cc(Cl)c2)cc1	–	> 250	> 250	–
O=S(=O)(Nc1cc(Cl)c(O)c(Cl)c1)c1cc(Cl)cc(Cl)c1	–	31.3 (≈ 80.9 µM)	31.3 (≈ 80.9 µM)	–
O=S(=O)(Nc1cc(C(F)(F)F)cc(C(F)(F)F)c1)c1ccc(Cl)cc1	–	7.8 (≈ 19.3 µM)	7.8 (≈ 19.3 µM)	inhibition zone (IZ) [1]: 15 mm
O=S(=O)(Nc1cc(F)cc(F)c1)c1cc(C(F)(F)F)cc(C(F)(F)F)c1	–	2 (≈ 4.94 µM)	7.8 (≈ 19.2 µM)	Activity [4]: Non-toxic
COc1ccc(NS(=O)(=O)c2ccc([N+](=O)[O-])cc2)cc1	inactive	–	–	–
O=S(=O)(Nc1ccc(C(F)(F)F)cc1)c1cc(C(F)(F)F)cc(C(F)(F)F)c1	–	7.8 (≈ 17.8 µM)	3.9 (≈ 8.92 µM)	–
Cc1ccccc1NS(=O)(=O)c1ccc(C(=O)O)cc1	inactive	–	–	–
